# Screens (PubChem BioAssay)
# Only some compounds are listed: those with a hit (about 2.3% of all), similar ones and a draw of the others.
# MT stabilize HCS: microtubule stabilizers in HeLa cells, primary screen, imaging, high-content imaging; HeLa tubulin immunostaining HCS, 24 h; share of cells brighter than vehicle mean+2SD; % tubulin-high responders, % at 10 µM; 200,000 compounds, 0.83% hits;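 active means plate Z-score above 3 for both tubulin-high and condensed-nucleus cell shares, with cell loss under 80%, at 10 µM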;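 further: anti alpha tubulin signal scored within the nucleus-defined area of each cell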
# Ins promoter up: insulin promoter activators in MIN6 cells, imaging, high-content screening, mouse beta cells. MIN6 insulin promoter-GFP reporter; hits give high values. z-score at 5 µM. 190,000 compounds, 0.3% hits;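 active means z-score above 3 at 5 µM with at least 500 cells counted in the well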
# Dynein transport: inhibitors of GR-EGFP nuclear translocation, primary screen, dynein cargo transport inhibitor project, imaging, high-content, 3617.4 mouse cells; test concentration mostly 20 µM; stimulated with dexamethasone, 1 µM; hits give low values; z-score, hits read low; 220,000 compounds, 0.47% hits; AID 1381, 2008;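 active means plate z-score of nuclear minus cytoplasmic receptor signal below a set negative limit, without overly bright fluorescence or cell loss, cut at about -3.5 in these data, passing the limit was not always enough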;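 further: z-score of nuclear minus cytoplasmic ring GR-EGFP intensity difference per well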
#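 Buffer or medium: tet-free, stripped-serum medium; reagent: dexamethasone at 1.0 µM final, 30 min; incubation: 48 h induction, 1 h compound, 30 min dex at 37 °C; measured by: formaldehyde fixation, Hoechst nuclear stain, 10x automated fluorescence imaging; read-out: nuclear-to-cytoplasmic GR-EGFP distribution per well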
# Autophagy HCS: autophagy modulators in MEF cells, primary screen, imaging, high-content, MEF GFP-LC3; MEF GFP-LC3 puncta imaging; test concentration mostly 10 µM; calls only at 10 µM (by protocol); 190,000 compounds, 0.98% hits; AID 463193, 2010;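 active means percentage of spot-positive cells more than 3 SD above its plate mean, without a fluorescence outlier flag or 80% toxicity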;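 further: spot-positive cell cutoff set from DMSO-treated cells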
# b-catenin transl: modulators of beta-catenin nuclear translocation, primary screen, imaging, HeLa cells, immunofluorescence, high-content. nuclear translocation activity, % at 5 µM. 190,000 compounds, 0.3% hits;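 active means nuclear translocation activity above 50% at 5 µM, with a well cell count of 50 or more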;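 further: per-cell ratio of nuclear to cytoplasmic median beta-catenin stain intensity; plate controls were DMSO negative control for no effect and GSK-3 inhibitor IX positive control for full effect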
#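 assay system = human HeLa cells, endogenous beta-catenin | times = compound treatment 24 h, 37°C, 5% CO2 | detection = Anti-beta-catenin immunofluorescence on PFA-fixed, Triton-permeabilized cells, DAPI nuclei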
# * hit, by the source's call; i = inactive; ? = inconclusive; . = no result shown; + = active, no number.
SMILES,MT stabilize HCS,Ins promoter up,Dynein transport,Autophagy HCS,b-catenin transl
O=C(Nc1ccccc1C(=O)NCc1cccnc1)c1cccc([N+](=O)[O-])c1,2.7,-0.73,-0.113,i,1.3
O=C(NCc1ccco1)C1CC(c2cccc([N+](=O)[O-])c2)=NO1 (centres undefined),4.2,0.24,-0.566,i,1.1
CCC(=O)N1CCc2cc(Br)cc(S(=O)(=O)N(C)c3ccc(OC)cc3OC)c21,6.3,.,1.11,i,-1.5
CCC1=Nc2cc(C(=O)NCc3ccco3)ccc2Sc2ccc(Cl)cc21,8.1,0.35,-0.0431,i,37.5
Cc1ccc(C(=O)CSc2nc(-c3ccccc3)ccc2C#N)cc1,5.9,2.83,-2.53,+,-2.3
CC(C)c1ccc(NC(=O)c2ccc(NS(C)(=O)=O)cc2)cc1,1.1,-0.47,0.425,+,8.9
CC(C)CN(Cc1cc(=O)oc2cc(-c3ccccc3)c(O)cc12)CC(C)C,.,-1.14,0.361,.,3.8
CC1C/C(=C\c2cccnc2)C(=O)/C(=C/c2cccnc2)C1 (centres undefined),31.8*,-1.55,-6.37*,i,-0.5
COC(=O)c1sc2ccccc2c1-n1cccc1C(=O)C(=O)Nc1ccc(C)cc1,32.0*,.,0.98,i,.
C/C(CCN1CCCCc2nc(C)c(C)cc21)=N\O[C@@H](C)CN1CCCCc2nc(C)c(C)cc21,4.3,-0.5,0.408,i,.
CCn1ncc(/C=N/NC(=O)c2ccc3c(c2)OCO3)c1C,35.8*,-0.13,0.264,i,5.9
CCOc1ccc2nc(N3CCCC(C(=O)NCCCN4CCOCC4)C3)sc2c1 (centres undefined),4.9,-0.08,0.727,+,-1.2
CC(C)CN1CCN(Cc2ccc3ncccc3c2)CC1CCO (centres undefined),2.9,-0.54,1.87,i,-2.6
CC(C)c1ccccc1NC(=O)COC(=O)c1c2c(nc3ccccc13)CCN(Cc1ccccc1)C2,2.1,-1.33,-0.3,+,.
COc1ccc(CC(=O)Nc2nnc(C(C)C)s2)cc1OC,1.3,0.81,0.203,i,-1.1
CN1c2ccsc2/C(=N/Nc2ccccc2)CS1(=O)=O,7.2,1.33,-1.03,+,-0.9
CCCN1C(=O)/C(=C/c2c(N3CCNC(=O)C3CC(=O)OCC)nc3c(C)cccn3c2=O)SC1=S (centres undefined),.,.,-0.845,.,-0.5
Cc1ccc2[nH]c(-c3cccc(F)c3)cc(=O)c2c1,26.7*,0.32,0.125,i,.
COc1ccc(-c2[nH]ncc2CN2CCC(N3CCSCC3)CC2)c(F)c1,2.7,.,0.299,i,0.4
COc1ccccc1-c1cc(C(=O)N/N=C/c2cccs2)c2ccccc2n1,1.6,.,-0.0498,i,.
CCCCc1nc2sc3c(SCC(=O)NCc4ccco4)ncnc3c2c2c1CCC2,33.0*,0.3,-0.724,i,17.0
CCOC(=O)/C(=N\Nc1ccccc1Cl)N1CCN(c2ccccc2OC)CC1,4.5,-0.44,1.06,i,1.5
COc1ccccc1NC(=O)N(Cc1ccco1)Cc1cc2cc(C)cc(C)c2[nH]c1=O,26.0*,-1.68,1.77,i,32.8
Cc1ccc(N/C(C(Cl)=C(Cl)Cl)=C(/Cl)[N+](=O)[O-])c(C)c1,4.1,0.15,-1.16,i,.
Cc1cc(C)c(OCC(=O)N/N=C/c2ccc3c(c2)OCO3)c(C)c1,26.0*,.,0.36,i,25.7
SMILES,MT stabilize HCS,Ins promoter up,Dynein transport,Autophagy HCS,b-catenin transl
CCOC(=O)CNC(=O)Cc1ccc(OC)cc1,.,-0.26,0.586,.,2.5
CCOC(=O)c1ccc(CSc2nnc(-c3ccncc3)n2N)cc1,2.6,3.8*,0.0883,i,-2.0
CC1=CC(C)(C)Nc2ccc(OC(=O)c3ccco3)cc21,8.6,2.01,-1.33,i,-5.1
O=C(/C=C/c1ccc2ccccc2n1)c1cc(Br)ccc1O,.,4.36*,-0.197,.,-0.7
COc1ccc(CCN2C(=O)CSC2c2ccc(OC)c(OC)c2)cc1OC (centres undefined),2.3,-0.35,0.226,i,1.4
N#CCCN(CCC#N)C(=S)NC1CC2C=CC1C2 (centres undefined),.,-0.29,0.853,.,1.4
COC(=O)c1cc(=O)n(Cc2ccc3c(c2)OCO3)c(=Nc2ccc(F)cc2)s1,6.2,-0.22,-3.33,i,.
COc1cccc(NC(=O)CSc2nc3ccccc3c(=O)n2Cc2cccs2)c1,2.0,.,-0.505,+,-1.0
CC1(C)CC(=O)C(C(c2ccc(F)cc2)C2C(=O)CC(C)(C)CC2=O)C(=O)C1,2.8,0.83,0.0824,i,.
Cc1cccc(Nc2nc(-c3ccc4c(c3)OCCO4)cs2)c1,18.4*,.,0.461,i,-0.9
Cc1ccc(C(=O)C2=C(O)C(=O)N(CCN3CCOCC3)C2c2ccccn2)o1 (centres undefined),2.3,1.09,-0.58,i,-3.6
O=C(NC1CCCCC1)N1CCC(c2nc(-c3ccc(S(=O)(=O)N4CCCC4)cc3)no2)CC1,35.1*,0.43,-0.586,i,0.9
COc1ccc(/C=C(\C#N)C(=O)OCC(=O)Nc2c(C)cccc2C(C)C)cc1,2.5,3.36*,-0.337,i,-1.6
COc1ccc(CC(=O)N2N=C(c3ccncc3)CC2(O)C(F)(F)F)cc1 (centres undefined),14.9*,0.01,-0.65,i,12.0
O=C(NC(=S)N(CCO)Cc1ccccc1)c1cc(Br)ccc1Cl,3.0,0.25,-0.596,i,-1.8
N=c1c2c(-c3ccccc3)c(-c3ccccc3)n(Cc3ccco3)c2ncn1CCCn1ccnc1,3.1,?,-0.286,i,4.9
Cc1c(S(=O)(=O)c2ccccn2)c(N)n(Cc2cccc(Cl)c2)c1C,.,0.13,0.202,.,-0.8
C/C(=N/NC(=O)CN1CCN(Cc2ccccc2Cl)CC1)c1cccnc1,.,0.06,1.45,.,0.5
Cc1ccc(-c2cc(C(=O)Nc3c(C)n(C)n(-c4ccccc4)c3=O)[nH]n2)c(O)c1C,.,-0.18,-0.611,.,-0.5
Cc1ccc(-c2nnc(SCC(=O)N/N=C/c3ccccc3C(=O)O)n2-c2ccc(Cl)cc2)cc1,.,0.83,1.11,.,-0.3
COC(=O)c1c(-c2cccc3ccccc23)csc1NC(=O)Cc1ccc(OC)c(OC)c1,52.1*,-1.34,0.469,i,.
Cc1ccc2nc(C)c(C(=O)N/N=C/c3cccc([N+](=O)[O-])c3)cc2c1,2.5,1.14,-0.278,i,.
N#C/C(=C/c1ccc(Br)o1)C(N)=S,.,-0.26,-4.14*,.,-0.2
CS(=O)(=O)N1CCN(C(=O)COc2ccccc2)CC1,2.6,-0.19,2.26,+,-1.2
Cc1ccc(NC2=C(Cl)C(=O)c3ccccc3C2=O)cc1,7.1,?,0.66,i,-1.7
